Experiments:
[1] = system: Mus musculus; experiment: Percent of animals (n=8) not exhibiting PTZ-induced ( Pentylentetrazol protection) seizures 10 min following a 10 mg/kg ip dose of steroid.; format: functional; details: route intraperitoneal
Summary of the method: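 Male NSA mice (15-20 g), n = 8. […] Mice watched 30 min for clonic seizure (forelimb clonus ≥3 s). Read-out is the percent of mice protected.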

[2] = organism: Rattus norvegicus; experiment: The maximum inhibitory potency was calculated by fitting [35S]TBPS inhibition data to a sigmoid function (rat brain cortical P2 membranes) (high affinity); format: functional
Summary of the method: (§1)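 Rat cortical P2 membranes, washed in 200 mM NaCl/50 mM Na-K phosphate pH 7.4, incubated 90 min at room temperature with 2 nM [35S]TBPS, 5 µM GABA and test drug in DMSO (final 0.5%). Nonspecific binding taken with 2 µM unlabeled TBPS. Filtration, then scintillation counting. Partial vs full and one- vs two-component models chosen by F-test. IC50 and Imax come from individual experiments, given as mean ± SEM of 3–4.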

[3] = target: GABA-A receptor; alpha-1/beta-2/gamma-2 (Homo sapiens) (UniProt P14867+P47870+P18507); experiment: Efficacy as fractional response (FR) relative to GABA maximum current elicited in the Xenopus oocytes; format: functional, cell-based; details: Oocyte
Summary of the method: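 Xenopus oocytes expressing α1β2γ2L GABAA receptors (~1 ng each cRNA), two-electrode voltage clamp at -70 mV in frog Ringer's pH 7.4. GABA set to give ~5% of maximal current (1 mM GABA). Steroid co-applied with 0.3% DMSO. Response taken as potentiation plus any direct current, expressed as a fraction of GABA maximum, fit to a four-parameter logistic.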

[4] = target: GABA-A receptor; anion channel; experiment: (§2) In vitro inhibition of [35S]TBPS binding to Gamma-aminobutyric acid A receptor in rat brain cortical membranes in the presence of 5 uM GABA (low affinity); format: cell membranes, Membrane; summary of the method: as §1
[5] = target: GABA-A receptor; anion channel; experiment: In vitro inhibition of [35S]TBPS binding to Gamma-aminobutyric acid A (GABA-A) receptor of rat brain cortical membranes in the presence of 5 uM GABA(high affinity); format: cell membranes, Membrane; summary of the method: as §1
[6] = The slope value for efficacy and response
Summary of the method: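 Oocytes expressing α1β2γ2L GABAA receptors under two-electrode voltage clamp in frog Ringer's pH 7.4. GABA or steroid concentration-response data fitted to a four-parameter logistic equation to derive slope. Mean ± SEM.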

[7] = organism: Rattus norvegicus; experiment: (§3) The maximum inhibitory potency was calculated by fitting [35S]TBPS inhibition data to a sigmoid function (rat brain cortical P2 membranes) (low affinity); format: functional; summary of the method: as §1
[8] = target: T1, GABA-A receptor; alpha-1/beta-2/gamma-2 (Homo sapiens, UniProt P14867+P18507+P47870); experiment: Steroid potentiation of 5% GABA responses in Xenopus oocytes expressing human alpha-1-beta-2-gamma-2L subunits of GABA-A receptor; format: functional, cell-based, Oocyte
T1 sequence (P14867 whole entry): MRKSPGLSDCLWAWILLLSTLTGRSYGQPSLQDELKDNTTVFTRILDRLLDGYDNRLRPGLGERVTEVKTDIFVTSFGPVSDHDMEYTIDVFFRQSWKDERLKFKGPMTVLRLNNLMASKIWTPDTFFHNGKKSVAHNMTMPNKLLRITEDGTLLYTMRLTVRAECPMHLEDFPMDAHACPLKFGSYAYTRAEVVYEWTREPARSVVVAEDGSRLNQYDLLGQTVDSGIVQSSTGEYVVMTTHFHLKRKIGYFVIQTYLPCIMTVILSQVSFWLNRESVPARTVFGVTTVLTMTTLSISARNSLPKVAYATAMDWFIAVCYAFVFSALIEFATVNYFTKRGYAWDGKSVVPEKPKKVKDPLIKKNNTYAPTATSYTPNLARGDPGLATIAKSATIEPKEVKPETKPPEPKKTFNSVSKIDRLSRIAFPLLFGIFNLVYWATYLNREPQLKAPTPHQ
T1 sequence (P47870 whole entry): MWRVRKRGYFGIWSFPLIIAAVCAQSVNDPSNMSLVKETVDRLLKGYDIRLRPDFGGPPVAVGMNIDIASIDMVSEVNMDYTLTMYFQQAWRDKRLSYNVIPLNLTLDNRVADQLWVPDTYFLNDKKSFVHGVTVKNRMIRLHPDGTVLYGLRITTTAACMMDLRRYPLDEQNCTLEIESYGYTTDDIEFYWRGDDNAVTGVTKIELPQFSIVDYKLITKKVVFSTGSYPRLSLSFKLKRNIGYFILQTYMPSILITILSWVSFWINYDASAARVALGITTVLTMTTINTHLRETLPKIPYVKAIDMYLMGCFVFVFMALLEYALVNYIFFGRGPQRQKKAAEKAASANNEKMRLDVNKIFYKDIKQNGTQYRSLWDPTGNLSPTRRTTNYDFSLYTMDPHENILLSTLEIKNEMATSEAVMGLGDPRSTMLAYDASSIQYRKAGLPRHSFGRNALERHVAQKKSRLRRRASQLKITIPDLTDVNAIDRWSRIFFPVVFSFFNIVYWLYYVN
T1 sequence (P18507 whole entry): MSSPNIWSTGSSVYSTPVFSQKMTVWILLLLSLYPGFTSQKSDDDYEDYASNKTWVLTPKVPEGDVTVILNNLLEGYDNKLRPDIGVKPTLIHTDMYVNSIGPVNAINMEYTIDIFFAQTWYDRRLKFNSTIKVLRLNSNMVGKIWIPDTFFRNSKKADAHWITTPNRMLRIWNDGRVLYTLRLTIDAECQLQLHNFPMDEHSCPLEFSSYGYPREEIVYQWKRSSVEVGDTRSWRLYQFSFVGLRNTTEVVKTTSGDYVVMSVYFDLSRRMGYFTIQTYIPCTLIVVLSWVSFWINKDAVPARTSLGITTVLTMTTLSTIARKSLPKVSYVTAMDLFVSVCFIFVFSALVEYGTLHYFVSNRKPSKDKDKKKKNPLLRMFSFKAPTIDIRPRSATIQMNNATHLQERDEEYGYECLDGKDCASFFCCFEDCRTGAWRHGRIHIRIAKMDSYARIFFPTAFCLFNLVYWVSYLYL
Summary of the method: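 Xenopus oocytes injected with α1, β2, γ2L cRNAs (~1 ng each). Two-electrode voltage clamp at -70 mV in frog Ringer's, pH 7.4. GABA set to give about 5% of the maximal (1 mM GABA) current. Steroid stocks in DMSO diluted into Ringer's, DMSO 0.3%. Modulation is potentiation plus any direct steroid current, fitted to a four-parameter logistic. Mean ± SEM.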

[9] = organism: Rattus norvegicus; experiment: (§4) The maximum inhibitory potency was calculated by fitting [35S]TBPS inhibition data to a sigmoid function (rat brain cortical P2 membranes); format: functional; summary of the method: as §1
[10] = target: T2, Gamma-aminobutyric acid receptor subunit gamma-1 (Rattus norvegicus, UniProt P23574); experiment: In vitro for inhibition of [35S]TBPS binding in rat brain cortical membranes in the presence of 5 uM GABA in two-component inhibition curve; format: functional, cell membranes, Membrane; summary of the method: as §1
[11] = Toxic dose that produces increase in hanging-wire failure; format: toxicity; details: mouse
Summary of the method: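 Male NSA mice, 15–20 g, given steroid ip in 50% HP-β-CD 30 min before testing. Hanging wire of 2 mm diameter, 25 cm above padding. A pass means both hindpaws reach the wire within 5 s. Quantal scoring; TD50 with 95% confidence interval.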

[12] = Slope value was determined
[13] = system: Mus musculus; experiment: Anticonvulsant potency that produces blockade of PTZ-induced seizures when administered intraperitoneally; format: functional; details: ip
Summary of the method: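 Male NSA mice given steroid ip in 50% HP-β-CD 30 min before PTZ 85 mg/kg sc. Mice watched 30 min for forelimb clonus ≥3 s. Quantal dose-response; ED50 reported with 95% confidence interval.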

[14] = system: Mus musculus; experiment: Anticonvulsant potency that produces blockade of MES-induced seizures when administered intraperitoneally; format: functional; details: ip
Summary of the method: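 Male NSA mice given steroid ip in 50% HP-β-CD 30 min before corneal electroshock (50 mA, 60 pulses/s, 0.8 ms pulses, 1 s). End-point is tonic hindlimb extension >90° within 30 s. Quantal dose-response; ED50 reported with 95% CI.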

[15] = organism: Rattus norvegicus; experiment: as §4; format: functional; remark: listed apart in the source
Summary of the method: (§5)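 Rat cortical P2 membranes washed in 200 mM NaCl/50 mM Na-K phosphate pH 7.4, incubated 90 min at room temperature with 2 nM [35S]TBPS, 5 µM GABA and test drug in DMSO (final 0.5%). Nonspecific binding defined with 2 µM unlabeled TBPS. Filtration, scintillation counting. Fits to one- or two-component, full or partial inhibition models chosen by F-test; IC50 and Imax as mean ± SEM of individual experiments.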

[16] = target: GABA-A receptor; anion channel; experiment: as §2; format: cell membranes, Membrane; summary of the method: as §5; remark: listed apart in the source
[17] = target: GABA-A receptor; anion channel; experiment: In vitro inhibition of [35S]TBPS binding to Gamma-aminobutyric acid A receptor in rat brain cortical membranes in the presence of 5 uM GABA (high affinity); format: cell membranes, Membrane; summary of the method: as §5
[18] = target: T2, Gamma-aminobutyric acid receptor subunit gamma-1; experiment: In vitro inhibition of [35S]-TBPS binding to Gamma-aminobutyric acid A receptor in rat brain cortical membranes in the presence of 5 uM GABA (low affinity); format: functional, cell membranes, Membrane; summary of the method: as §1
[19] = organism: Rattus norvegicus; experiment: as §3; format: functional; summary of the method: as §5; remark: listed apart in the source
[20] = target: GABA-A receptor; anion channel; experiment: In vitro inhibition of [35S]TBPS binding to gamma-aminobutyric-acid A receptor in rat brain cortical membranes in the presence of 5 uM GABA.; format: cell membranes, Membrane
Summary of the method: as §1, with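 “F-test.” for “F-test. IC50 and Imax come from individual experiments, given as mean ± SEM of 3–4.”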

T2 sequence (P23574 whole entry): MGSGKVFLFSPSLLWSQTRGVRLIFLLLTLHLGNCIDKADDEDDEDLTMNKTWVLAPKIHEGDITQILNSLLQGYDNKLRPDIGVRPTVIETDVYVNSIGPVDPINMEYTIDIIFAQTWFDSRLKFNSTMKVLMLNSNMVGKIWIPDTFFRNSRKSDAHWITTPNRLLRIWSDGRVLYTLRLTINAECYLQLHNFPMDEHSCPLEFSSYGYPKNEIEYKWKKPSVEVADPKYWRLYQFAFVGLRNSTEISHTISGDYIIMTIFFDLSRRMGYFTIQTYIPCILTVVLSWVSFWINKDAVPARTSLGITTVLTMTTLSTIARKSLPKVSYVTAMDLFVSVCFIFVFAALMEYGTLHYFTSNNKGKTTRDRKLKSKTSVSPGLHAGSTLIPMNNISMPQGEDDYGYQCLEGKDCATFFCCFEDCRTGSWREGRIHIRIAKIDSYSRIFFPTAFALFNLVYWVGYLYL

| SMILES | PTZ protection [1] [%] | Imax [2] [%] | Efficacy [3] | IC50 [4] [nM] | IC50 [5] [nM] | Slope [6] | Imax [7] [%] | EC50 [8] [nM] | Imax [9] [%] | IC50 [10] [nM] | TD50 [11] [mg/kg] | Slope [12] | ED50 [13] [mg/kg] | ED50 [14] [mg/kg] | Imax [15] [%] | IC50 [16] [nM] | IC50 [17] [nM] | IC50 [18] [nM] | Imax [19] [%] | IC50 [20] [nM] |
| --- | --- | --- | --- | --- | --- | --- | --- | --- | --- | --- | --- | --- | --- | --- | --- | --- | --- | --- | --- | --- |
| CC(=O)[C@H]1CC[C@H]2[C@@H]3CC[C@@H]4C[C@@](O)(C#Cc5ccc(C=O)cc5)CC[C@]4(C)[C@H]3CC[C@]12C | 0 | 44 | 0.88 | 1600 | 67 | 1.3 | 54 | 31 | 54 | 1600 | – | – | – | – | – | – | – | – | – | – |
| CC(=O)c1ccc(C#C[C@@]2(O)CC[C@H]3[C@H](CC[C@@H]4[C@@H]3CC[C@]3(C)[C@@H](C(C)=O)CC[C@@H]43)C2)cc1 | 100 | – | 0.91 | – | – | – | – | 8.2 | – | – | 13.2 | 1.4 | 2.8 | 9.2 | 97 | – | – | – | – | – |
| CC(=O)c1cccc(C#C[C@@]2(O)CC[C@@]3(C)[C@H](CC[C@@H]4[C@@H]3CC[C@]3(C)[C@@H](C(C)=O)CC[C@@H]43)C2)c1 | 0 | 34 | – | – | – | – | 65 | – | – | – | – | – | – | – | – | 1500 | 45 | – | – | – |
| CC(=O)[C@H]1CC[C@H]2[C@@H]3CC[C@@H]4C[C@@](O)(C#Cc5ccccc5O)CC[C@]4(C)[C@H]3CC[C@]12C | 0 | 30 | 0.51 | – | 82 | – | 57 | 340 | – | – | – | 1.6 | – | – | – | – | – | 5100 | – | – |
| CC(=O)[C@H]1CC[C@H]2[C@@H]3CC[C@@H]4C[C@@](O)(C#Cc5ccc(N)cc5)CC[C@]4(C)[C@H]3CC[C@]12C | 13 | 17 | – | – | – | – | – | > 1000 | – | – | – | – | – | – | – | 11800 | 96 | – | 84 | – |
| CC(=O)c1ccc(C#C[C@@]2(O)CC[C@@]3(C)[C@H](CC[C@@H]4[C@@H]3CC[C@]3(C)[C@@H](C(C)=O)CC[C@@H]43)C2)cc1 | 75 | – | 0.94 | – | – | – | – | 6.6 | – | – | 10 | 1.2 | 8.2 | 7.4 | 106 | – | – | – | – | 10 |
